In ChEMBL document CHEMBL1147951, “Synthesis and antimicrobial activity of symmetrical two-tailed dendritic tricarboxylato amphiphiles” (2007):
In brackets after ≈: the same amount, converted by molar mass.

Assays:
Format in all cases: functional
Micrococcus luteus = experiment: Antimicrobial activity against Micrococcus luteus by broth microdilution assay
Method in brief: (§1)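 Compounds were dissolved in aqueous triethanolamine (stock pH 8–9) and serially diluted twofold in 1/10-strength BHI broth + 0.2% sucrose. Inocula were adjusted with buffered saline gelatin to McFarland No. 1; for A. niger, spores were scraped from PDA. Plates were incubated at 30 °C and turbidity was scored visually on day 4. MIC, run in triplicate, was the lowest concentration giving a prominent visible decrease in turbidity.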

Escherichia coli = experiment: Antimicrobial activity against Escherichia coli by broth microdilution assay
Method in brief: (§2)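 Strains were E. coli strain C (ATCC 13706) and K. pneumoniae ATCC 4352, grown from a single colony in 1/10-strength BHI broth + 0.2% sucrose and adjusted with buffered saline gelatin to McFarland No. 1. Twofold dilution series of compound in triethanolamine/water used doubled medium and inoculum volumes. Plates were incubated at 37 °C and turbidity was scored visually on day 7. MIC, run in triplicate, was the lowest concentration giving a prominent visible turbidity decrease.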

Klebsiella pneumoniae = experiment: Antimicrobial activity against Klebsiella pneumoniae by broth microdilution assay; method in brief: as §2
Cryptococcus neoformans = experiment: Antimicrobial activity against Cryptococcus neoformans by broth microdilution assay; method in brief: as §1
[1] = tested on: Lactiplantibacillus plantarum; experiment: Antimicrobial activity against Lactobacillus plantarum by broth microdilution assay
Method in brief: (§3)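 Strains were L. plantarum ATCC 14917, precultured in TSB, and M. smegmatis ATCC 607, precultured in Middlebrook 7H9. Inocula were diluted with buffered saline gelatin to McFarland No. 1. Twofold dilutions of compound in aqueous triethanolamine were made in 1/10-strength BHI broth + 0.2% sucrose and mixed with an equal volume of inoculum. Plates were incubated at 30 °C and scored visually for turbidity on day 4. MIC was determined in triplicate.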

[2] = tested on: Mycolicibacterium smegmatis; experiment: Antimicrobial activity against Mycobacterium smegmatis by broth microdilution assay; method in brief: as §3
Saccharomyces cerevisiae = experiment: Antimicrobial activity against Saccharomyces cerevisiae by broth microdilution assay; method in brief: as §1
Candida albicans = experiment: Antimicrobial activity against Candida albicans by broth microdilution assay; method in brief: as §1
Aspergillus niger = experiment: Antimicrobial activity against Aspergillus niger by broth microdilution assay; method in brief: as §1
Staphylococcus aureus [3] = experiment: Antimicrobial activity against Staphylococcus aureus by broth microdilution assay
Method in brief: (§4)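 Twofold dilution series of amphiphile (dissolved in aqueous triethanolamine, pH 8–9) in 1/10-strength Brain Heart Infusion Broth with 0.2% sucrose. Inoculum from a single-colony broth culture, diluted with buffered saline gelatin to No. 1 McFarland turbidity. Incubated at 30 °C; turbidity scored visually on day 4. MIC = lowest concentration giving a prominent visible decrease in turbidity; triplicate.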

Staphylococcus aureus [4] = experiment: Antimicrobial activity against methicillin-resistant Staphylococcus aureus by broth microdilution assay; method in brief: as §4

Row | Compound | MIC (Micrococcus luteus) | MIC (Escherichia coli) | MIC (Klebsiella pneumoniae) | MIC (Cryptococcus neoformans) | MIC [1] | MIC [2] | MIC (Saccharomyces cerevisiae) | MIC (Candida albicans) | MIC (Aspergillus niger) | MIC (Staphylococcus aureus [3]) | MIC (Staphylococcus aureus [4])
1 | CCCCCCCCCC(CCCCCCCCC)NC(=O)NC(CCC(=O)O)(CCC(=O)O)CCC(=O)O | > 11000 µM | 350 µM (≈ 195 µg/mL) | > 11000 µM | 64 µM (≈ 35.6 µg/mL) | 5600 µM (≈ 3120 µg/mL) | 350 µM (≈ 195 µg/mL) | 2800 µM (≈ 1560 µg/mL) | > 11000 µM | 2800 µM (≈ 1560 µg/mL) |  | 
2 | CCCCCCCCN(CCCCCCCC)C(=O)NC(CCC(=O)O)(CCC(=O)O)CCC(=O)O | 3000 µM (≈ 1540 µg/mL) | 760 µM (≈ 391 µg/mL) | > 1100 µM | 550 µM (≈ 283 µg/mL) | 1500 µM (≈ 772 µg/mL) | 1500 µM (≈ 772 µg/mL) | 380 µM (≈ 196 µg/mL) | 190 µM (≈ 97.8 µg/mL) | 380 µM (≈ 196 µg/mL) | > 12000 µM | 3000 µM (≈ 1540 µg/mL)
3 | CCCCCCCCCCCCC(CCCCCCCCCCCC)NC(=O)NC(CCC(=O)O)(CCC(=O)O)CCC(=O)O | > 9800 µM | 2400 µM (≈ 1540 µg/mL) | > 9800 µM | 6.9 µM (≈ 4.42 µg/mL) | 9800 µM (≈ 6280 µg/mL) | 1200 µM (≈ 769 µg/mL) | 610 µM (≈ 391 µg/mL) | > 9800 µM | 9800 µM (≈ 6280 µg/mL) | > 9800 µM | 
4 | CCCCCCCCCCCCCCNC(=O)NC(CCC(=O)O)(CCC(=O)O)CCC(=O)O | > 13000 µM | 290 µM (≈ 141 µg/mL) | 290 µM (≈ 141 µg/mL) | 1600 µM (≈ 779 µg/mL) | 6400 µM (≈ 3110 µg/mL) | 580 µM (≈ 282 µg/mL) | 580 µM (≈ 282 µg/mL) | 1600 µM (≈ 779 µg/mL) | 6400 µM (≈ 3110 µg/mL) | 6400 µM (≈ 3110 µg/mL) | 6400 µM (≈ 3110 µg/mL)
5 | CCCCCCCN(CCCCCCC)C(=O)NC(CCC(=O)O)(CCC(=O)O)CCC(=O)O | 6400 µM (≈ 3110 µg/mL) | 3200 µM (≈ 1560 µg/mL) | > 1200 µM | 1200 µM (≈ 584 µg/mL) | 6400 µM (≈ 3110 µg/mL) | 3200 µM (≈ 1560 µg/mL) | 800 µM (≈ 389 µg/mL) | 1600 µM (≈ 779 µg/mL) | 800 µM (≈ 389 µg/mL) | > 13000 µM | 3200 µM (≈ 1560 µg/mL)
6 | CCCCCCCCCCN(CCCCCCCCCC)C(=O)NC(CCC(=O)O)(CCC(=O)O)CCC(=O)O | 11000 µM (≈ 6280 µg/mL) | 2700 µM (≈ 1540 µg/mL) | > 1000 µM | 62 µM (≈ 35.4 µg/mL) | 11000 µM (≈ 6280 µg/mL) | 680 µM (≈ 388 µg/mL) | 2700 µM (≈ 1540 µg/mL) | > 11000 µM | 11000 µM (≈ 6280 µg/mL) | > 11000 µM | 11000 µM (≈ 6280 µg/mL)
7 | CCCCCCCCCCC(CCCCCCCCCC)NC(=O)NC(CCC(=O)O)(CCC(=O)O)CCC(=O)O | > 11000 µM | 2700 µM (≈ 1580 µg/mL) | > 11000 µM | 15 µM (≈ 8.77 µg/mL) | 5300 µM (≈ 3100 µg/mL) | 330 µM (≈ 193 µg/mL) | 2700 µM (≈ 1580 µg/mL) | > 11000 µM | 11000 µM (≈ 6430 µg/mL) |  | 
8 | CCCCCCCCCCCCCCCCCCNC(=O)NC(CCC(=O)O)(CCC(=O)O)CCC(=O)O | > 12000 µM | 130 µM (≈ 70.6 µg/mL) | 260 µM (≈ 141 µg/mL) | 90 µM (≈ 48.8 µg/mL) | 1400 µM (≈ 760 µg/mL) | 33 µM (≈ 17.9 µg/mL) | 130 µM (≈ 70.6 µg/mL) | 1400 µM (≈ 760 µg/mL) | 1400 µM (≈ 760 µg/mL) | 1400 µM (≈ 760 µg/mL) | 720 µM (≈ 391 µg/mL)
9 | CCCCCCCCCCCN(CCCCCCCCCCC)C(=O)NC(CCC(=O)O)(CCC(=O)O)CCC(=O)O | 10000 µM (≈ 5990 µg/mL) | 2600 µM (≈ 1560 µg/mL) | > 950 µM | > 950 µM | 10000 µM (≈ 5990 µg/mL) | 650 µM (≈ 389 µg/mL) | 5200 µM (≈ 3110 µg/mL) | > 10000 µM | 10000 µM (≈ 5990 µg/mL) | > 10000 µM | 10000 µM (≈ 5990 µg/mL)
10 | CCCCCCCCCCCCCCCCCCCCCCNC(=O)NC(CCC(=O)O)(CCC(=O)O)CCC(=O)O | > 10000 µM | 120 µM (≈ 71.9 µg/mL) | 470 µM (≈ 281 µg/mL) | 5200 µM (≈ 3110 µg/mL) | 950 µM (≈ 569 µg/mL) | 120 µM (≈ 71.9 µg/mL) | 30 µM (≈ 18 µg/mL) | 2600 µM (≈ 1560 µg/mL) | 5200 µM (≈ 3110 µg/mL) | 1300 µM (≈ 779 µg/mL) | 1300 µM (≈ 779 µg/mL)
11 | CCCCCCCCCCCC(CCCCCCCCCCC)NC(=O)NC(CCC(=O)O)(CCC(=O)O)CCC(=O)O | > 10000 µM | 2500 µM (≈ 1530 µg/mL) | > 10000 µM | 7.2 µM (≈ 4.41 µg/mL) | 10000 µM (≈ 6130 µg/mL) | 640 µM (≈ 392 µg/mL) | 1300 µM (≈ 797 µg/mL) | > 10000 µM | 10000 µM (≈ 6130 µg/mL) | > 10000 µM | 
12 | CCCCCCCCCCCCCCCCCCCCNC(=O)NC(CCC(=O)O)(CCC(=O)O)CCC(=O)O | > 11000 µM | 62 µM (≈ 35.4 µg/mL) | 250 µM (≈ 143 µg/mL) | 2700 µM (≈ 1540 µg/mL) | 1400 µM (≈ 799 µg/mL) | 62 µM (≈ 35.4 µg/mL) | 120 µM (≈ 68.5 µg/mL) | 2700 µM (≈ 1540 µg/mL) | 680 µM (≈ 388 µg/mL) | 1400 µM (≈ 799 µg/mL) | 1400 µM (≈ 799 µg/mL)
13 | CCCCCCCCCCCCCCCCNC(=O)NC(CCC(=O)O)(CCC(=O)O)CCC(=O)O | > 12000 µM | 140 µM (≈ 72.1 µg/mL) | 280 µM (≈ 144 µg/mL) | 47 µM (≈ 24.2 µg/mL) | 6100 µM (≈ 3140 µg/mL) | 140 µM (≈ 72.1 µg/mL) | 550 µM (≈ 283 µg/mL) | 47 µM (≈ 24.2 µg/mL) | 3000 µM (≈ 1540 µg/mL) | 760 µM (≈ 391 µg/mL) | 6100 µM (≈ 3140 µg/mL)
14 | CCCCCCCC(CCCCCCC)NC(=O)NC(CCC(=O)O)(CCC(=O)O)CCC(=O)O | > 12000 µM | 3100 µM (≈ 1550 µg/mL) | > 12000 µM | 1100 µM (≈ 551 µg/mL) | 6200 µM (≈ 3100 µg/mL) | 3100 µM (≈ 1550 µg/mL) | 6200 µM (≈ 3100 µg/mL) | 3100 µM (≈ 1550 µg/mL) | 6200 µM (≈ 3100 µg/mL) |  | 
15 | CCCCCCCCCN(CCCCCCCCC)C(=O)NC(CCC(=O)O)(CCC(=O)O)CCC(=O)O | 12000 µM (≈ 6510 µg/mL) | 1400 µM (≈ 760 µg/mL) | > 1000 µM | 260 µM (≈ 141 µg/mL) | 12000 µM (≈ 6510 µg/mL) | 1400 µM (≈ 760 µg/mL) | 720 µM (≈ 391 µg/mL) | > 12000 µM | 5800 µM (≈ 3150 µg/mL) | > 12000 µM | 12000 µM (≈ 6510 µg/mL)
16 | CCCCCCCCC(CCCCCCCC)NC(=O)NC(CCC(=O)O)(CCC(=O)O)CCC(=O)O | > 12000 µM | 1500 µM (≈ 793 µg/mL) | > 12000 µM | 270 µM (≈ 143 µg/mL) | 5900 µM (≈ 3120 µg/mL) | 1500 µM (≈ 793 µg/mL) | 3000 µM (≈ 1590 µg/mL) | 740 µM (≈ 391 µg/mL) | 5900 µM (≈ 3120 µg/mL) |  | 
